B1: tRNA (parent)
chain: CUCUCGGUAGCCAAGUUGGUUUAAGGCGCAAGACUUUAAUUUAUCACUACGAAAUCUUGAGAUCGGGCGUUCGACUCGCCCCCGGGAGAUUUUUUCCUCGAGCAA

This sample holds only a part of the variants without activity.

The variants in this data set derive from B1. Nature of the data set: nonsense suppression (GFP-seq) (ratio to wild type); higher = more function; SUP4oc tRNA, yeast GFP reporter sort-seq. The gist of the method:
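Yeast carrying genome-integrated SUP4oc tRNA variants from a library with ~3% random mutations were grown in raffinose/galactose medium with 80 mg/L adenine. Each strain also carried a galactose-driven GFP ochre reporter and RFP. Cells were sorted into GFP/RFP bins, and each bin was Illumina-sequenced (phred ≥30). Nonsense suppression (GFPSEQ) is the bin median GFP/RFP, weighted by each variant's estimated cell share per bin, relative to wild-type SUP4oc; variants needed ≥100 reads and ≥30 cells.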
In the case of A30U U63A, the nonsense suppression stood at 0.157. In the case of A31G C83U, the nonsense suppression was 0.0743. Turning to A31G C83A, the nonsense suppression amounted to 0.0481. With A33C U63A, the nonsense suppression is at most 0.026.

On to G28U U35A, for which the nonsense suppression was at most 0.026. The result for G28U A54U reads at most 0.026; that for G32U A54C C81G, at most 0.026; that for C34A U63A C82G, at most 0.026.

As for A31C A62G G78A, the nonsense suppression was at most 0.026. To A33C U35C C83A belongs at most 0.026.

With A33G A87G, the nonsense suppression worked out at 0.0348. The result for C29G U55A reads at most 0.026. A31C C56G: the nonsense suppression was at most 0.026. The result for A31U C81U reads 0.0322. The result for U35C C83G reads at most 0.026; that for A33U U63A, 0.0268. Turning to A31U C56A U70C A89G, the nonsense suppression is at most 0.026. Turning to C34A G69A, the nonsense suppression was at most 0.026. The result for A30U A89U reads 0.0434; that for U35A G59A G67A, at most 0.026. To A31G C79U belongs 0.77; to A30U U55G G78C A89C, at most 0.026. In the case of C29U C83U, the nonsense suppression is 0.0384.

Consider A33G G84U, for which the nonsense suppression is 0.222. The result for A31U A62U reads 0.0539. To C34A C68A A87U belongs at most 0.026. As to C29U A30G A54C C75A, the nonsense suppression is 0.0386.

For C29A G85A, the nonsense suppression is 0.115.

Turning to A31U G59A C80U, the nonsense suppression was at most 0.026.

As to C34G U57A, the nonsense suppression is at most 0.026. For the variant G28U A60C, the nonsense suppression was 0.669. As to A33U G85A, the nonsense suppression amounted to 0.0389.

On to C29U A31G, for which the nonsense suppression was 0.0421.

As to A33C G61A A62G G73C, the nonsense suppression is at most 0.026. On to C34U A62G, for which the nonsense suppression was at most 0.026. Regarding C29A C72A U76A, the nonsense suppression was at most 0.026. The result for A33U A60U reads 0.204. To A31U U70C belongs at most 0.026. On to A31U U70A, for which the nonsense suppression is at most 0.026. To A31C G59C belongs at most 0.026; to A30U C68G, at most 0.026. The result for A30C A54U A60G A74U reads at most 0.026.

On to A30G G61C, for which the nonsense suppression was determined as 0.251. Take A30G G61A: the nonsense suppression worked out at 0.75.

A33G A54G A74C: the nonsense suppression was at most 0.026. The result for C34A U55C G66A reads at most 0.026. The result for A30G U55G U63G C64A reads at most 0.026; that for C29G G86A, at most 0.026. For the variant C29U G84A, the nonsense suppression turned out to be 0.0288. The result for A33G U55A A74C reads at most 0.026; that for C34U U35G U57C G61A C82U, at most 0.026. Take C34U U70A: the nonsense suppression was at most 0.026.

On to C29G G78A, for which the nonsense suppression is at most 0.026.

Consider A33G U57A U76C, for which the nonsense suppression was at most 0.026. To A31U G73C C81G belongs at most 0.026; to A33G G86C, 0.0374. To A31G U71A G73A C77U belongs at most 0.026; to A30U C77G, 0.0332. To A30U C77U belongs at most 0.026. As for A30G A89C, the nonsense suppression is 0.0603. For A30G A89U, the nonsense suppression was 0.0271.

For G32U U70C, the nonsense suppression is at most 0.026. For the variant A31G A33G C56A G65U, the nonsense suppression was at most 0.026. For the variant A30G G73A C75A, the nonsense suppression was 0.318. To C34G G78A C81G belongs at most 0.026. Turning to A30U G67A G73U A74G C81A, the nonsense suppression was at most 0.026. As for C29U A87G, the nonsense suppression is 0.438.

As to C29U U63C G85A, the nonsense suppression worked out at 0.849.

Take C29U G59C: the nonsense suppression is 0.0272. Regarding A30G C75U, the nonsense suppression was found to be 1.19.

Consider U35C A74G, for which the nonsense suppression is at most 0.026. As to G32C U76A, the nonsense suppression was at most 0.026. Consider C29U A60U, for which the nonsense suppression was determined as 1.18.

Consider C29U A60G, for which the nonsense suppression is 0.114. On to G28U A62G U63A A74C, for which the nonsense suppression was at most 0.026.

On to A31C C72G G78U, for which the nonsense suppression was at most 0.026.

For A31U G73U, the nonsense suppression was at most 0.026. On to A30U U58A, for which the nonsense suppression was 0.89. A31G A54U: the nonsense suppression is 0.627. Regarding A31G A54C, the nonsense suppression was determined as 0.0977. Take A33U G69C G73A: the nonsense suppression is at most 0.026.

As for A31G U35C, the nonsense suppression is 0.0321. On to A31G U35A, for which the nonsense suppression is 0.0292. Turning to A31G A33G U55C G61A, the nonsense suppression is 0.727. As for C29U G85U, the nonsense suppression amounted to 0.0262. The result for C29U G85A reads 1.14; that for A31G A87G, 0.762.

Take G32U C56G: the nonsense suppression was 0.207. The result for C29U U57G G85C reads at most 0.026; that for A33G G66C, 0.0263; that for A30U A60U, 0.769. Consider A30U A60G, for which the nonsense suppression came out at 0.27. The result for G32A U70A C72A reads at most 0.026. Consider C29U G32U U57A A62G U63C G69C, for which the nonsense suppression was at most 0.026. The result for C34U A54C C56G G73A G88C reads at most 0.026.

For A30G G78A, the nonsense suppression worked out at 0.101. To A30G C79U belongs 0.207. To G28U C79U belongs at most 0.026; to A30G A31G A60U, 0.726.

In the case of A30G A54C, the nonsense suppression came out at 0.077. As for A30G A54U, the nonsense suppression stood at 1.2.

Regarding A30G G85C, the nonsense suppression is at most 0.026. Take A30G G85A: the nonsense suppression is 0.793. For the variant C29U A31C C68U C77A, the nonsense suppression is at most 0.026. As to A30G C82U, the nonsense suppression was 0.0497. To A33C C56A U58G G85U belongs at most 0.026. In the case of G28U G61C, the nonsense suppression amounted to 0.321. For the variant G28U G61U, the nonsense suppression was found to be 0.191. The result for A30G C83A reads at most 0.026; that for A30U C81A, 0.0383.

Take C34U A60C C72A: the nonsense suppression is at most 0.026.

Take C34U G59U: the nonsense suppression is at most 0.026. Take C29A U57A G73A: the nonsense suppression is at most 0.026. To A30U A60U C68U belongs 0.0354. Take A33C U57G C64G: the nonsense suppression is at most 0.026. For G32U U63A C82U, the nonsense suppression came out at 0.0283.

With C29G C34G, the nonsense suppression was at most 0.026. The result for C34G U70G reads at most 0.026. As to A31U A60U, the nonsense suppression turned out to be 0.647. With A31U A60C, the nonsense suppression is 0.0348.

In the case of A33U G73C, the nonsense suppression was at most 0.026. On to C29G G59A C80G, for which the nonsense suppression was at most 0.026.

With A30U A31U C80A, the nonsense suppression was at most 0.026.

As for C34G A74U, the nonsense suppression was at most 0.026. The result for G32C C81G reads at most 0.026; that for C29U C77G, 0.0454; that for A31G U71G, at most 0.026. The result for A33G G59A C77A C83A G88A reads at most 0.026; that for C29U U57A U63G, at most 0.026. The result for A31G G67U A74G U76G C81A reads at most 0.026; that for A30U G32U C56A U58G, 1.11; that for A33G U76G, at most 0.026. In the case of A33G U76C, the nonsense suppression stood at 0.0419. The result for C29U U76A G84U reads at most 0.026; that for G32C A62G C80U, at most 0.026; that for A31G G67C G85A, at most 0.026. To C34G G78C belongs at most 0.026; to C29G U58A, at most 0.026; to A33C G61U G66U, at most 0.026. The result for A31G C82U reads 0.25. In the case of C34A U55A C80A, the nonsense suppression was at most 0.026. Regarding A30G C72G, the nonsense suppression amounted to 0.0409. The result for G28U U71G reads at most 0.026.

For the variant G32C C56G A60C, the nonsense suppression came out at 0.275. To C34U C77G C79G A89U belongs at most 0.026; to A31G G61C, 0.275; to A31G G61A, 0.8. The result for A30C A60U U63A G69C reads at most 0.026; that for A30C U70C, at most 0.026; that for A30G C64U, 0.0605. On to A33G U58A, for which the nonsense suppression was at most 0.026. Regarding C29U C82U, the nonsense suppression stood at 0.224. The result for A33G A54U reads 0.0526.

As for C29U C79U G86A, the nonsense suppression is at most 0.026. The result for G28U U76A reads at most 0.026; that for G28C U76C, 0.799. In the case of C29U A33U, the nonsense suppression is 0.0316.

With C29U U35C U58G C64U G66C, the nonsense suppression was at most 0.026. A31C A60U C75A: the nonsense suppression worked out at 1.23. As for A33G G85C, the nonsense suppression amounted to 0.0351. To C29G belongs at most 0.026; to C29A, 0.113; to C29U, 1.07. Consider A30G A33G, for which the nonsense suppression is 0.046. Turning to A30G A33U, the nonsense suppression was at most 0.026. On to A30G A74G, for which the nonsense suppression is 0.098. Turning to A30G A74C, the nonsense suppression stood at 0.0554.

These data come from the RNAGym collection of RNA variant scans (doi:10.1101/gad.245936.114).
